From PubChem
TNAP act hi DEA: activators of human TNAP at high phosphate acceptor concentration; P05186; purified TNAP, CDP-star luminescence, 1 M DEA, 30 min; stronger effect = higher value; 0 = EDTA background, 1 = DMSO-only activity; activation factor at 20 µM; 200,000 tested, under 10 active; AID 1136;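 active = activation factor at least 2 at 20 µM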
Target sequence (P05186 whole entry, looked up): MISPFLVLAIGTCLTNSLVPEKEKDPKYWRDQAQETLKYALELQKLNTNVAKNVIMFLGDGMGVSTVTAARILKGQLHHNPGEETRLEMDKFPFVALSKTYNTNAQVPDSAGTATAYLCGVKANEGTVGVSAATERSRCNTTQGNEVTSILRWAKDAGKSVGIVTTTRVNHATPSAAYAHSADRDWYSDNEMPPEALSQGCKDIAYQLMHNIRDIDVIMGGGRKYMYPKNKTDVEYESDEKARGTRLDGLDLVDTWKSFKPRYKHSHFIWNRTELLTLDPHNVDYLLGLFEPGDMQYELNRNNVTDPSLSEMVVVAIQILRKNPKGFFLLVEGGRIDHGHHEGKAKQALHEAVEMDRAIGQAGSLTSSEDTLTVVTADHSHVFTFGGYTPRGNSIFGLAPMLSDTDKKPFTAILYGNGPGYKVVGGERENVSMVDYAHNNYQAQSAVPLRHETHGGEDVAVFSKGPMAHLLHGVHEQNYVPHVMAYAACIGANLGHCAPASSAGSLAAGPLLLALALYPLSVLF
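Control set: EDTA negative control, DMSO positive control / Assay system: human TNAP / Quantity: TNAP 1/800 final / Evaluation: TNAP activation factor scaled between EDTA and DMSO control wells / Measured by: luminescent substrate turnover signal / Compound dosing: one dose, 20 µM / Times: 30 min enzyme reaction at room temperature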
PMI activator: increases human mannose-6-phosphate isomerase activity; AID 1214; purified human PMI, coupled resazurin fluorescence, 20 min; stronger effect = higher value; 1 = vehicle control, 0 substrate-free wells; actives 0.005% (n = 190,000); activation factor at 20 µM; P34949;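 active = activation factor of 2 or more at 20 µM, relative to plate controls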
PMI act satM6P: activators of human phosphomannose isomerase at near-saturating mannose 6-phosphate | coupled PMI enzyme assay, resazurin fluorescence, 20 min; stronger effect = higher value; 1 = untreated enzyme, 0 = substrate-free blank | activation factor at 20 µM | actives 0.34% (n = 190,000) | AID 1216;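 active = activation factor of 2 or more at 20 µM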
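Technique: Diaphorase-driven resazurin-to-resorufin fluorescence, excitation 544, emission 590 nm | Assay system: Human PMI in coupled enzyme assay | Times: Enzyme reaction with compound 20 min at room temperature | Medium: HEPES-buffered pH 7.4 with magnesium and detergent | Reagent: Mannose-6-phosphate 1.0 mM (near-saturating) plus 0.22 mM NADP+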
TNAP inh no acc: inhibitors of human TNAP without phosphate acceptor. purified TNAP, CDP-star luminescence, 30 min. actives 0.26% (n = 200,000). inhibition, % at 20 µM. AID 1012;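 active = tissue-nonspecific alkaline phosphatase inhibition above about 50% at 20 µM in the single-dose screen, limit read from the data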
TNAP inh hiacc: blocks human TNAP under high phosphate acceptor concentration. P05186. inhibition, % at 20 µM. purified TNAP, CDP-star luminescence, 1 M DEA. actives 0.03% (n = 200,000). AID 1135;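 active = over 50% inhibition of tissue-nonspecific alkaline phosphatase at 20 µM in the single-dose screen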
A number is an active result; i = inactive. Most compounds without a hit are left out; they make up all but 0.64% or so of the library.

SMILES	TNAP act hi DEA	PMI activator	PMI act satM6P	TNAP inh no acc	TNAP inh hiacc
O=C(O)CCC(=O)Nc1ccccc1C(=O)NCc1ccccc1	i	i	i	i	i
Cc1cccc(N=Nc2cn[nH]c2-c2ccco2)c1	i	i	i	i	i
O=C(Nc1ccc(S(=O)(=O)N2CCCC2)cc1)N1c2ccccc2Sc2ccccc21	i	i	i	i	i
CSc1nnc(-c2ccccc2Cl)n1N	i	i	i	i	i
COc1ccc(CNC(=O)C(=O)NCC2OCCN2S(=O)(=O)c2ccc3c(c2)OCCO3)cc1 (stereo not drawn)	i	i	i	i	i
O=c1cc(-c2ccc([N+](=O)[O-])cc2)nc2cc(-c3ccc(Cl)cc3)[nH]n12	i	i	i	51	i
Clc1ccc(Cc2noc(Cc3ccccc3)n2)cc1Cl	i	i	i	i	i
CN=c1scc(-c2ccc([N+](=O)[O-])cc2)n1/N=C/c1ccco1	i	i	i	i	i
Cc1ccc(N2NC(C)(c3cccs3)NC2=S)cc1 (stereo not drawn)	i	i	2.7	i	i
COc1ccc2nc(-n3c(O)c(C4=c5ccccc5=NC4=O)[nH]c3=S)sc2c1	i	i	i	i	88
Cc1ccc2c(c1)C(c1ccccc1)N(C(=O)c1cc3ccccc3oc1=O)CC(=O)N2 (stereo not drawn)	i	i	i	i	i
O=C(O)c1ccc(-n2cc(-c3cc4ccccc4oc3=O)[nH]c2=S)cc1	i	i	2.4	i	i
CC(C(=O)O)c1n[nH]c(=O)c2ccccc12 (stereo not drawn)	i	i	i	i	i
O=C(NNc1ccc(C2CCCCC2)cc1)C(O)(c1ccccc1)c1cccs1 (stereo not drawn)	i	i	2.1	i	i
CN1C(=S)N(c2cccnc2)C(=O)/C1=C\c1ccc(N(C)C)cc1	i	i	i	51.7	i
Cc1ccc(C)c(N=Nc2nc3ccccc3n2C)c1	i	i	2.2	i	i
CCOC(=O)c1nc2cc3n(c(CC(C)C)c-2c1C)CC(C)=C3C	i	i	2.4	i	i
O=C(N/N=C/c1ccccc1C(=O)O)c1cc(-c2ccc3c4c(cccc24)CC3)n[nH]1	i	i	i	74.1	i
COCCCNC(=O)c1cccn2c(=O)c3cc4ccccc4cc3nc12	i	i	i	i	i
COc1ccc(CCNC(=O)COC(=O)c2ccc(Br)o2)cc1OC	i	i	i	i	i
CCC(=O)n1nc(-c2ccc(Cl)cc2)nc1N	i	i	i	59	i
Cc1cc(C)n2[nH]c(=O)c(N=Nc3ccc(S(N)(=O)=O)cc3)c2n1	i	i	i	91.2	i
CCOc1cc(/C=C2\SC(=S)N(NC(=O)c3cccnc3)C2=O)ccc1O	i	i	i	i	51
COCCCNC(=O)c1ccc(N2CCCC2)c(NS(=O)(=O)c2ccc(C)cc2)c1	i	i	2.2	i	i
COc1ccc(-c2[nH]ncc2CN2CCC(C(=O)N3CCOCC3)CC2)c(F)c1	i	i	i	67.8	i
SMILES	TNAP act hi DEA	PMI activator	PMI act satM6P	TNAP inh no acc	TNAP inh hiacc
O=C(CSc1nc2ncccc2[nH]1)c1ccc(F)cc1	i	i	i	53.5	i
C/C(=N\NC(=O)c1cccc([N+](=O)[O-])c1)c1ccncc1	i	i	i	i	i
Nc1nc(-c2ccc(Cl)cc2)nn1C(=O)c1cccnc1	i	i	i	58	i
CCCc1cc(-c2nc(-c3ccc(Br)cc3)cs2)ccn1	i	i	i	i	i
Cc1cc(C(=O)N2CCCCCC2)cs1	i	i	i	i	i
COc1ccc(OC)c(S(=O)(=O)N2CCC(C(=O)N3CCOCC3)CC2)c1	i	i	i	i	i
Cc1c(C(=O)NCCCn2ccnc2)oc2ccccc12	i	i	i	i	i
CCOC(=O)c1cc2c(=O)n3ccccc3nc2n(CCCOC)c1=NC(=O)c1cccnc1	i	i	2	i	i
C/C=C(/C)C(=O)O[C@H]1[C@@H](O)c2c(ccc3ccc(=O)oc23)OC1(C)C	i	i	i	i	i
Cc1ccc(NC(=O)c2ccc3c(c2)[nH]c(=O)n3C(C)C)cc1	i	i	i	i	i
O=[N+]([O-])/C(=C\Nc1ccccc1Cl)S(=O)(=O)c1ccccc1	i	i	2.4	i	i
O=C(N/N=C/c1ccncc1)c1cccc(N/N=C/c2ccncc2)c1	i	i	i	i	i
CC1(C)Oc2ccc3ccc(=O)oc3c2C(N2CCCCC2)C1O (stereo not drawn)	i	i	2.1	i	i
Cc1cc(C)c(C)c(N=Nc2nc3ccccc3n2C)c1C	i	i	i	i	i
CC(C)(C)C1CCC(=NNC(=O)C(=O)NCc2cccnc2)CC1 (stereo not drawn)	i	i	i	i	i
O=C(Nc1nc2c(s1)CN(Cc1ccccc1)CC2)C1CCC1	i	i	i	i	i
O=C(/C=C/c1ccc(O)c(O)c1)c1ccc(S(=O)(=O)N2CCCCCC2)cc1	i	i	i	57.3	i
Nn1c(-c2ccccc2Cl)nnc1-c1ccccc1Cl	i	i	2.2	i	i
C/C(=N\NC(=O)c1cccc(N/N=C(\C)c2ccccc2)c1)c1ccccc1	i	i	2.7	i	i
CCn1c(SC(C)C(=O)O)nc2sc3c(c2c1=O)CCC3 (stereo not drawn)	i	i	i	i	i
CCC(=O)NNc1ccc(Br)cc1	i	2	2.8	i	i
O=C(NCc1ccco1)c1cccn2c(=O)c3cc4ccccc4cc3nc12	i	2	2.4	i	i
CCc1n[nH]c2c1C(=O)CC(C)(C)C2	i	i	i	51.3	i
O=C(C1CCN(Cc2cn[nH]c2-c2ccc(F)cc2F)CC1)N1CCOCC1	i	i	i	51.0	i
O=C1/C(=C/c2ccc(O)cc2)SC(=S)N1Cc1cccnc1	i	i	i	i	63
SMILES	TNAP act hi DEA	PMI activator	PMI act satM6P	TNAP inh no acc	TNAP inh hiacc
Cc1ccc(N=Nc2c(=O)[nH]n3c(C)cc(C)nc23)cc1	i	i	i	i	i
Cc1cc(NC(=O)CSc2n[nH]c(-c3cccs3)n2)no1	i	i	i	i	i
CCOC(=O)C(=NC1CCS(=O)(=O)C1)NNc1ccc(Br)cc1 (stereo not drawn)	i	i	2.4	i	i
Cc1ccc(OCC(=O)NN=C2c3ccccc3-c3ccccc32)cc1	i	i	i	i	i
CC(C)NC[C@@H](O)c1ccc(O)c(O)c1	i	i	i	71	i
CC1=NN(c2ccc(N)cc2)C(=O)C1	i	i	2	i	i
Cc1ccc(N=C2NC(=O)/C(=C/C=C/c3ccco3)S2)cc1	i	i	i	i	i
N#Cc1cc2c([nH]c1=S)CCCC2	i	i	2	i	i
COc1ccc(OC)c(C(=O)CSc2nc3ncccc3[nH]2)c1	i	i	i	63.3	i
